# Source: ChEMBL document CHEMBL3044834, “Novel protoporphyrinogen oxidase inhibitors: 3H-pyrazolo[3,4-d][1,2,3]triazin-4-one derivatives” (J Agric Food Chem, 2008)
# Legend:
# Format in all cases: functional
# [1] = system: Brassica rapa subsp. oleifera; experiment: Herbicidal activity against Brassica rapa subsp. oleifera assessed as inhibition of fresh weed plant weight at 375 g/ha using pre-emergence treatment protocol
# [2] = system: Brassica rapa subsp. oleifera; experiment: Herbicidal activity against Brassica rapa subsp. oleifera assessed as inhibition of fresh weed plant weight at 187.5 g/ha using pre-emergence treatment protocol
# [3] = system: Echinochloa crus-galli; experiment: Herbicidal activity against Echinochloa crus-galli (barnyard grass) assessed as inhibition of fresh weed plant weight at 93.75 g/ha using post-emergence treatment protocol
# How it was run: (§1)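 Test compounds made up as emulsions by dissolving in 100 µL N,N-dimethylformamide, then adding a little Tween 20 and water. For post-emergence, weed seedlings at one leaf and one stem were sprayed at the same rates as the pre-emergence test. Fresh weight was recorded 15 days after treatment and expressed as percent inhibition versus controls. All treatments were run in triplicate.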
# [4] = system: Brassica rapa subsp. oleifera; experiment: Herbicidal activity against Brassica rapa subsp. oleifera assessed as inhibition of fresh weed plant weight at 45 g/ha using pre-emergence treatment protocol
# [5] = system: Echinochloa crus-galli; experiment: Herbicidal activity against Echinochloa crus-galli (barnyard grass) assessed as inhibition of fresh weed plant weight at 750 g/ha using pre-emergence treatment protocol
# [6] = system: Echinochloa crus-galli; experiment: Herbicidal activity against Echinochloa crus-galli (barnyard grass) assessed as inhibition of fresh weed plant weight at 750 g/ha using post-emergence treatment protocol; how it was run: as §1
# [7] = system: Amaranthus retroflexus; experiment: Herbicidal activity against Amaranthus retroflexus assessed as inhibition of fresh weed plant weight at 93.75 g/ha using post-emergence treatment protocol; how it was run: as §1
# [8] = system: Brassica rapa subsp. oleifera; experiment: Herbicidal activity against Brassica rapa subsp. oleifera assessed as inhibition of fresh weed plant weight at 1500 g/ha using post-emergence treatment protocol; how it was run: as §1
# [9] = system: Echinochloa crus-galli; experiment: Herbicidal activity against Echinochloa crus-galli (barnyard grass) assessed as inhibition of fresh weed plant weight at 187.5 g/ha using post-emergence treatment protocol; how it was run: as §1
# [10] = system: Digitaria sanguinalis; experiment: Herbicidal activity against Digitaria sanguinalis (hairy crabgrass) assessed as inhibition of fresh weed plant weight at 750 g/ha using post-emergence treatment protocol; how it was run: as §1
# [11] = system: Digitaria sanguinalis; experiment: Herbicidal activity against Digitaria sanguinalis (hairy crabgrass) assessed as inhibition of fresh weed plant weight at 187.5 g/ha using pre-emergence treatment protocol
# [12] = system: Amaranthus retroflexus; experiment: Herbicidal activity against Amaranthus retroflexus assessed as inhibition of fresh weed plant weight at 375 g/ha using pre-emergence treatment protocol
# [13] = system: Amaranthus retroflexus; experiment: Herbicidal activity against Amaranthus retroflexus assessed as inhibition of fresh weed plant weight at 1500 g/ha using post-emergence treatment protocol; how it was run: as §1
# [14] = system: Brassica rapa subsp. oleifera; experiment: Herbicidal activity against Brassica rapa subsp. oleifera assessed as inhibition of fresh weed plant weight at 375 g/ha using post-emergence treatment protocol; how it was run: as §1
# [15] = system: Amaranthus retroflexus; experiment: Herbicidal activity against Amaranthus retroflexus assessed as inhibition of fresh weed plant weight at 187.5 g/ha using pre-emergence treatment protocol
# [16] = system: Echinochloa crus-galli; experiment: Herbicidal activity against Echinochloa crus-galli (barnyard grass) assessed as inhibition of fresh weed plant weight at 375 g/ha using post-emergence treatment protocol; how it was run: as §1
# [17] = system: Echinochloa crus-galli; experiment: Herbicidal activity against Echinochloa crus-galli (barnyard grass) assessed as inhibition of fresh weed plant weight at 1500 g/ha using pre-emergence treatment protocol
# [18] = system: Echinochloa crus-galli; experiment: Herbicidal activity against Echinochloa crus-galli (barnyard grass) assessed as inhibition of fresh weed plant weight at 375 g/ha using pre-emergence treatment protocol; how it was run: as §1
# [19] = system: Echinochloa crus-galli; experiment: Herbicidal activity against Echinochloa crus-galli (barnyard grass) assessed as inhibition of fresh weed plant weight at 93.75 g/ha using pre-emergence treatment protocol
# [20] = system: Brassica rapa subsp. oleifera; experiment: Herbicidal activity against Brassica rapa subsp. oleifera assessed as inhibition of fresh weed plant weight at 187.5 g/ha using post-emergence treatment protocol; how it was run: as §1
# [21] = system: Amaranthus retroflexus; experiment: Herbicidal activity against Amaranthus retroflexus assessed as inhibition of fresh weed plant weight at 375 g/ha using post-emergence treatment protocol; how it was run: as §1
# [22] = system: Echinochloa crus-galli; experiment: Herbicidal activity against Echinochloa crus-galli (barnyard grass) assessed as inhibition of fresh weed plant weight at 1500 g/ha using post-emergence treatment protocol; how it was run: as §1
# [23] = system: Brassica rapa subsp. oleifera; experiment: Herbicidal activity against Brassica rapa subsp. oleifera assessed as inhibition of fresh weed plant weight at 93.75 g/ha using post-emergence treatment protocol; how it was run: as §1
# [24] = system: Amaranthus retroflexus; experiment: Herbicidal activity against Amaranthus retroflexus assessed as inhibition of fresh weed plant weight at 750 g/ha using post-emergence treatment protocol; how it was run: as §1
# [25] = system: Amaranthus retroflexus; experiment: Herbicidal activity against Amaranthus retroflexus assessed as inhibition of fresh weed plant weight at 187.5 g/ha using post-emergence treatment protocol; how it was run: as §1
# [26] = system: Digitaria sanguinalis; experiment: Herbicidal activity against Digitaria sanguinalis (hairy crabgrass) assessed as inhibition of fresh weed plant weight at 187.5 g/ha using post-emergence treatment protocol; how it was run: as §1
# [27] = system: Digitaria sanguinalis; experiment: Herbicidal activity against Digitaria sanguinalis (hairy crabgrass) assessed as inhibition of fresh weed plant weight at 93.75 g/ha using post-emergence treatment protocol; how it was run: as §1
# [28] = system: Echinochloa crus-galli; experiment: Herbicidal activity against Echinochloa crus-galli (barnyard grass) assessed as inhibition of fresh weed plant weight at 187.5 g/ha using pre-emergence treatment protocol; how it was run: as §1
# [29] = system: Brassica rapa subsp. oleifera; experiment: Herbicidal activity against Brassica rapa subsp. oleifera assessed as inhibition of fresh weed plant weight at 1500 g/ha using pre-emergence treatment protocol
# [30] = system: Brassica rapa subsp. oleifera; experiment: Herbicidal activity against Brassica rapa subsp. oleifera assessed as inhibition of fresh weed plant weight at 750 g/ha using pre-emergence treatment protocol
# [31] = system: Amaranthus retroflexus; experiment: Herbicidal activity against Amaranthus retroflexus assessed as inhibition of fresh weed plant weight at 1500 g/ha using pre-emergence treatment protocol
# [32] = system: Digitaria sanguinalis; experiment: Herbicidal activity against Digitaria sanguinalis (hairy crabgrass) assessed as inhibition of fresh weed plant weight at 375 g/ha using pre-emergence treatment protocol
# [33] = system: Digitaria sanguinalis; experiment: Herbicidal activity against Digitaria sanguinalis (hairy crabgrass) assessed as inhibition of fresh weed plant weight at 1500 g/ha using post-emergence treatment protocol; how it was run: as §1
# [34] = system: Digitaria sanguinalis; experiment: Herbicidal activity against Digitaria sanguinalis (hairy crabgrass) assessed as inhibition of fresh weed plant weight at 1500 g/ha using pre-emergence treatment protocol
# [35] = system: Echinochloa crus-galli; experiment: Herbicidal activity against Echinochloa crus-galli (barnyard grass) assessed as inhibition of fresh weed plant weight at 22.5 g/ha using pre-emergence treatment protocol; how it was run: as §1
# [36] = system: Amaranthus retroflexus; experiment: Herbicidal activity against Amaranthus retroflexus assessed as inhibition of fresh weed plant weight at 750 g/ha using pre-emergence treatment protocol; how it was run: as §1
# [37] = system: Amaranthus retroflexus; experiment: Herbicidal activity against Amaranthus retroflexus assessed as inhibition of fresh weed plant weight at 45 g/ha using pre-emergence treatment protocol
# [38] = system: Echinochloa crus-galli; experiment: Herbicidal activity against Echinochloa crus-galli (barnyard grass) assessed as inhibition of fresh weed plant weight at 45 g/ha using pre-emergence treatment protocol
# [39] = system: Brassica rapa subsp. oleifera; experiment: Herbicidal activity against Brassica rapa subsp. oleifera assessed as inhibition of fresh weed plant weight at 750 g/ha using post-emergence treatment protocol; how it was run: as §1
# [40] = system: Brassica rapa subsp. oleifera; experiment: Herbicidal activity against Brassica rapa subsp. oleifera assessed as inhibition of fresh weed plant weight at 22.5 g/ha using pre-emergence treatment protocol
# [41] = system: Digitaria sanguinalis; experiment: Herbicidal activity against Digitaria sanguinalis (hairy crabgrass) assessed as inhibition of fresh weed plant weight at 750 g/ha using pre-emergence treatment protocol
# [42] = system: Digitaria sanguinalis; experiment: Herbicidal activity against Digitaria sanguinalis (hairy crabgrass) assessed as inhibition of fresh weed plant weight at 45 g/ha using pre-emergence treatment protocol
# [43] = system: Amaranthus retroflexus; experiment: Herbicidal activity against Amaranthus retroflexus assessed as inhibition of fresh weed plant weight at 22.5 g/ha using pre-emergence treatment protocol
# [44] = system: Digitaria sanguinalis; experiment: Herbicidal activity against Digitaria sanguinalis (hairy crabgrass) assessed as inhibition of fresh weed plant weight at 22.5 g/ha using pre-emergence treatment protocol
# [45] = system: Digitaria sanguinalis; experiment: Herbicidal activity against Digitaria sanguinalis (hairy crabgrass) assessed as inhibition of fresh weed plant weight at 93.75 g/ha using pre-emergence treatment protocol
# [46] = system: Amaranthus retroflexus; experiment: Herbicidal activity against Amaranthus retroflexus assessed as inhibition of fresh weed plant weight at 93.75 g/ha using pre-emergence treatment protocol
# [47] = system: Digitaria sanguinalis; experiment: Herbicidal activity against Digitaria sanguinalis (hairy crabgrass) assessed as inhibition of fresh weed plant weight at 375 g/ha using post-emergence treatment protocol; how it was run: as §1
# [48] = system: Brassica rapa subsp. oleifera; experiment: Herbicidal activity against Brassica rapa subsp. oleifera assessed as inhibition of fresh weed plant weight at 93.75 g/ha using pre-emergence treatment protocol
smiles,measurement,setting,value
C=CCN1C(=O)COc2cc(F)c(-n3nnc4c(cnn4CC=C)c3=O)cc21,inhibition at 375 g/ha,[1],100%
same,inhibition at 187.5 g/ha,[2],93.3%
same,inhibition at 93.75 g/ha,[3],0.2%
same,inhibition at 45 g/ha,[4],40.7%
same,inhibition at 750 g/ha,[5],89.2%
same,inhibition at 750 g/ha,[6],49.9%
same,inhibition at 93.75 g/ha,[7],19%
same,inhibition at 1500 g/ha,[8],100%
same,inhibition at 187.5 g/ha,[9],14.2%
same,inhibition at 750 g/ha,[10],4.2%
same,inhibition at 187.5 g/ha,[11],26.5%
same,inhibition at 375 g/ha,[12],100%
same,inhibition at 1500 g/ha,[13],100%
same,inhibition at 375 g/ha,[14],95.3%
same,inhibition at 187.5 g/ha,[15],100%
same,inhibition at 375 g/ha,[16],23.2%
same,inhibition at 1500 g/ha,[17],96.5%
same,inhibition at 375 g/ha,[18],47.4%
same,inhibition at 93.75 g/ha,[19],10%
same,inhibition at 187.5 g/ha,[20],55.6%
same,inhibition at 375 g/ha,[21],53.7%
same,inhibition at 1500 g/ha,[22],89.3%
same,inhibition at 93.75 g/ha,[23],19.6%
same,inhibition at 750 g/ha,[24],85.1%
same,inhibition at 187.5 g/ha,[25],30.6%
same,inhibition at 187.5 g/ha,[26],0%
same,inhibition at 93.75 g/ha,[27],0%
same,inhibition at 187.5 g/ha,[28],34.4%
same,inhibition at 1500 g/ha,[29],100%
same,inhibition at 750 g/ha,[30],100%
same,inhibition at 1500 g/ha,[31],100%
same,inhibition at 375 g/ha,[32],51%
same,inhibition at 1500 g/ha,[33],31.2%
same,inhibition at 1500 g/ha,[34],92.3%
same,inhibition at 22.5 g/ha,[35],5.4%
same,inhibition at 750 g/ha,[36],100%
same,inhibition at 45 g/ha,[37],82.8%
same,inhibition at 45 g/ha,[38],7.4%
same,inhibition at 750 g/ha,[39],100%
same,inhibition at 22.5 g/ha,[40],12.7%
same,inhibition at 750 g/ha,[41],67.4%
same,inhibition at 45 g/ha,[42],17.1%
same,inhibition at 22.5 g/ha,[43],3.4%
same,inhibition at 22.5 g/ha,[44],4.9%
same,inhibition at 93.75 g/ha,[45],20.4%
same,inhibition at 93.75 g/ha,[46],100%
same,inhibition at 375 g/ha,[47],0%
same,inhibition at 93.75 g/ha,[48],60.4%
